This is an account of results in ChEMBL document CHEMBL1687825, “Plasma and intracellular (peripheral blood mononuclear cells) pharmacokinetics of once-daily raltegravir (800 milligrams) in HIV-infected patients” (Antimicrob Agents Chemother, 2011).

Molecules are shown by their SMILES.

The nature of data set [1]: AUCt in HIV-infected human plasma at 800 mg qd for 10 days administered in fasted condition on day 10 by HPLC with fluorescence detector. The format is ADME, cell-free. Put shortly: (§1)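 Day-10 fasted serial sampling 0–24 h after oral 800 mg once daily. Plasma from two centrifugations (390 × g, 1,090 × g, 10 min), stored −80°C; liquid-liquid extraction with tert-butyl methyl ether; HPLC C18, phosphate buffer (25 mM, pH 3)-acetonitrile, fluorescence ex 299/em 396 nm, linear 10–5,000 ng/ml. Noncompartmental: AUCτ linear trapezoidal, Cmax/Cτ by inspection, λz from terminal log-linear regression.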

Data set [2] has as its system PBMC. The data set can be described thus: Intracellular compound distribution in ratio in HIV-infected human PBMC at AUCt by LC-MS/MS analysis. The format is ADME, cell-based. In outline:
(§2)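 Intracellular distribution ratio: PBMC concentration (LC-MS/MS) divided by plasma concentration (HPLC-fluorescence), computed per patient for AUCτ, Cmax and Cτ from day-10 fasted 0–24 h profiles after 800 mg once daily; reported as median (range).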

The test system of data set [3] is PBMC. Description: Intracellular compound distribution in ratio in HIV-infected human PBMC at Ctau by LC-MS/MS analysis. Type of data set: ADME, cell-based. Put shortly:
as §2

Data set [4] in a line: Drug concentration at the end of dosing interval in HIV-infected human PBMC at 800 mg qd for 10 days administered in fasted condition on day 10 by LC-MS/MS analysis. Type of data set: ADME, cell-based. Conditions: read-out: Ctau. Put shortly:
(§3)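 EDTA blood kept 4°C, processed within 1 h; PBMCs isolated on Ficoll gradient, washed with 0.9% NaCl, pellet stored −80°C. LC-MS/MS, calibration 0.4–150 ng/ml lysate; cell number by DNA detection. Noncompartmental analysis; AUCτ linear trapezoidal; geometric mean (range).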

A further data set has as its system Homo sapiens. Description: Toxicity in HIV-infected human at 800 mg qd for 10 days administered in fasted condition on day 10. Conditions: in vivo, 240 h. The format is organism-based. Put shortly: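 Safety assessed on days 0 and 10 by clinical evaluation and laboratory tests (blood counts, chemistry) during 800 mg once-daily oral dosing added to ongoing antiretroviral therapy.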

Data set [5] can be described thus: Drug concentration at the end of dosing interval in HIV-infected human plasma at 800 mg qd for 10 days administered in fasted condition on day 10 by HPLC with fluorescence detector. The format is ADME, cell-free. Conditions: read-out: Ctau. Put shortly:
as §1

Data set [6] is described as follows: Cmax in HIV-infected human plasma at 800 mg qd for 10 days administered in fasted condition on day 10 by HPLC with fluorescence detector. On the set-up: dose 800 mg. The format is ADME, organism-based. Put shortly: as §1
Data set [7] has as its system PBMC. The data set can be described thus: Intracellular compound distribution in ratio in HIV-infected human PBMC at Cmax by LC-MS/MS analysis. The format is ADME, cell-based. Put shortly:
as §2

The nature of data set [8]: Terminal phase half life in HIV-infected human PBMC at 800 mg qd for 10 days administered in fasted condition on day 10 by LC-MS/MS analysis. The note with it: read-out: beta t1/2 (converted). The format is ADME, cell-based. In outline: as §3
Data set [9] in a line: Terminal phase half life in HIV-infected human plasma at 800 mg qd for 10 days administered in fasted condition on day 10 by HPLC with fluorescence detector. Type of data set: ADME, cell-free. The note with it: read-out: beta t1/2 (converted). In outline:
as §1

The nature of data set [10]: Cmax in HIV-infected human PBMC at 800 mg qd for 10 days administered in fasted condition on day 10 by LC-MS/MS analysis. Type of data set: ADME, organism-based. On the set-up: dose 800 mg. Put shortly: as §3
A short description of data set [11]: AUCt in HIV-infected human PBMC at 800 mg qd for 10 days administered in fasted condition on day 10 by LC-MS/MS analysis. Type of data set: ADME, cell-based. In outline: as §3

For `Cc1nnc(C(=O)NC(C)(C)c2nc(C(=O)NCc3ccc(F)cc3)c(O)c(=O)n2C)o1` [RALTEGRAVIR], the AUC(0-t) at 240 h in data set [1] worked out at 12200 ng·h/mL; in data set [11], 909 ng·h/mL. Besides, the Ratio in the data set on PBMC [2] is reported as 0.07; with PBMC [3], 0.18; with PBMC [7], 0.08. Besides, the concentration at 240 h worked out at 7 ng/mL in data set [4] and 89 ng/mL in data set [5]. The Activity result in the data set on Homo sapiens is given as “Non-toxic”. The Cmax in data set [6] was determined as 2640 ng/mL; in data set [10], 199 ng/mL. Also, the figures for the half-life in data set [8] and in data set [9] were 11.2 h and 16 h, respectively.

For orientation: AUC(0-t) means the area under the concentration-time curve up to a stated or last time point. Higher therefore signals more exposure. As a reminder, the Cmax is the peak of the concentration-time curve.
